Laboratory results published in PMC3983374 (Journal of Medicinal Chemistry, 2014).

Experiments:
H1703 NSCLC cells = assay: Alkaline Comet assay; format: cell-based, human; conditions: H1703, 24 h treatment, 5 μM
[1] = Rate of reaction of prodrugs with 4 mM GSH; format: in vitro ADME; conditions: for kGSH/kGSH (mean ± SD): rate with GSH alone, normalised to itself
[2] = tested on: panel of NSCLC cell lines; assay: Proliferation of panel of NSCLC cell lines; format: cell-based; conditions: Homo sapiens, read-out: IC50 range over panel of NSCLC cell lines
Method in brief: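 Cell lines from ATCC were cultured per the supplier's protocol and tested by MTT assay per the kit protocol. Each concentration was run in six repeats, in at least two independent experiments. IC50 values were obtained by curve fitting.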

[3] = Analysis of metabolites in resected tumors; format: in vivo, NCr nu/nu athymic mice; conditions: resected tumors after 92 μmol/kg i.v., 2 times a week for 4 weeks
Method in brief: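 A549 cells, passaged at most four times in RPMI 1640 with 10% FBS, were harvested at 70–80% confluence and implanted s.c. at 5 × 10^6 cells/0.2 mL PBS into NCr nu/nu mice. At about 3 mm × 3 mm, mice were randomised into groups of 12. Test compound was given by tail vein at 92 μmol/kg in 20 μL DMSO, twice weekly for 4 weeks. Tumours were removed at euthanasia right after the last dose and frozen immediately for metabolite analysis.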

A549 NSCLC cells = assay: Cellular uptake and metabolism by LC/MS; format: in vitro ADME, human; conditions: A549, 10 μM, any time point from 5 min to 1 h
Method in brief: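 A549 cells were plated in 75 cm2 flasks overnight at 37 °C, then exposed to 10 μM test compound for varying times. Cells were lysed by scraping in 10 mM HCl/acetonitrile, 5% sulfosalicylic acid was added, and samples were spun at 12000g for 15 min and filtered. Analysis was by Q-TOF LC/MS in positive ion mode: C18 column, water/acetonitrile/0.1% formic acid gradient, extracted ion chromatograms at [M+H]+, with a lysate spiked with authentic compound as reference.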

[4] = tested on: A549 human lung adenocarcinoma xenografts; assay: A549 xenograft tumor growth; format: in vivo, NCr nu/nu athymic mice; conditions: 92 μmol/kg intravenously, 2 times a week for 4 weeks; compared to 1 or saline controls
caspase 7 = assay: Activation of apoptosis; format: cell-based; conditions: same concentration of 5b and 1
recombinant GSTP1 = assay: GSTP1-catalyzed reaction of prodrug with GSH; format: in vitro ADME; conditions: recombinant GSTP1 versus GSH alone
Method in brief: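 Kinetics were run at 37 °C by UV–visible spectrophotometry in 0.1 M phosphate buffer pH 7.4 with 50 μM DTPA and 4 mM GSH, with or without 40 nM GST. Substrate (typically 10 μM) was added after buffer and enzyme reached thermal equilibrium. Absorbance was followed at 302 nm, and the rate came from a first-order exponential fit.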

A549 cells = assay: Colony forming assay; format: cell-based, human; conditions: A549, combination treatment of 14 and 13
[5] = tested on: A549 lung adenocarcinoma cells; assay: Immunoblot analysis of glutathionylation, stress signaling and apoptosis; format: cell-based, human
Method in brief: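 A549 lysates from cells treated with test compound (1 μM for the apoptosis markers) were immunoblotted for p38, eIF2α phosphorylation, CHOP, BiP, ATF4, p53 Ser15, Puma, and cleaved caspases 8, 3 and 7 and PARP. […] Blots are representative of at least three independent experiments.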

PARP-1 enzyme = PARP-1 enzyme (Homo sapiens, UniProt P09874); assay: PARP-1 enzyme inhibition; format: biochemical; conditions: presence or absence of GSH (4 mM)/GSTP1 (40 nM)
Sequence of PARP-1 enzyme (P09874 whole entry): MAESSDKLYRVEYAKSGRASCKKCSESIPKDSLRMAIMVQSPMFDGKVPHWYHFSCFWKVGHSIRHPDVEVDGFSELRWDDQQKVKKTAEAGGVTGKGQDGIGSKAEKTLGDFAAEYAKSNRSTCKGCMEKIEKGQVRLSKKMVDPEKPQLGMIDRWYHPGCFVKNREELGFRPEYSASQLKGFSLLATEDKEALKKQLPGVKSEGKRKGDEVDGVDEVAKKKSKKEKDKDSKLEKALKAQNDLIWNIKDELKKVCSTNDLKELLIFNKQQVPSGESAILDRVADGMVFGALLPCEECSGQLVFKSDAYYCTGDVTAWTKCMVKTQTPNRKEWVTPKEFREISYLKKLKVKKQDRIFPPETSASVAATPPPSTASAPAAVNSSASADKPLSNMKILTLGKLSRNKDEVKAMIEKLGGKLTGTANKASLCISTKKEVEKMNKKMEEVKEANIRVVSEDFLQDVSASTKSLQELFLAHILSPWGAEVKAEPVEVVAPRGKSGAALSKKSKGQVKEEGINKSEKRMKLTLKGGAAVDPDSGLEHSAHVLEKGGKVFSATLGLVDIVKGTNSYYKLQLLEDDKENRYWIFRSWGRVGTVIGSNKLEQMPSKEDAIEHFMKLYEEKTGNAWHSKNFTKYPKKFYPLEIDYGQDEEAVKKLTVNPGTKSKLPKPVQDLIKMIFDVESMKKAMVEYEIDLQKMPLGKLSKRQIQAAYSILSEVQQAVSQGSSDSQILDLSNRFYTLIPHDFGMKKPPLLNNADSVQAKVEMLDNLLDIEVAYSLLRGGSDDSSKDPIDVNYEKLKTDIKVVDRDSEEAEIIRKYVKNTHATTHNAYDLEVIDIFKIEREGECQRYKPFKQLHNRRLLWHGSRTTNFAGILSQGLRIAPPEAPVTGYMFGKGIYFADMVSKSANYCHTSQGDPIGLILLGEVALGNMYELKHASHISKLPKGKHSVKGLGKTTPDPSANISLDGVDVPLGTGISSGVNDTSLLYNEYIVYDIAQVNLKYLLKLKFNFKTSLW

Structure (SMILES) | kGSH/kGSH (mean ± SD) [1] | IC50 [2] [µM] | parent drug and liberated PARP-1 inhibitor in tumors [3] | effect on tumor growth [4] | apoptotic signal (cleaved caspase 7) (caspase 7) | other results
O=C(c1cc(Cc2n[nH]c(=O)c3ccccc23)ccc1F)N1CCN(/[N+]([O-])=N/Oc2ccc([N+](=O)[O-])cc2[N+](=O)[O-])CC1 [Compound 5b] | 1 ± 0.007 | 3 to 20 | detected in some tumors | reduced growth of tumors to a lesser extent | strong apoptotic signal | DNA strand break damage (Comet assay) (H1703 NSCLC cells): significant DNA strand break damage; parent compound still present ([1]; 4 mM GSH, after 2 half-lives, LC/MS): 25%; parent compound in cell lysates (A549 NSCLC cells): not detected; enhancement of reaction with GSH when GSTP1 present (recombinant GSTP1): over 10 fold
O=C(c1cc(Cc2n[nH]c(=O)c3ccccc23)ccc1F)N1CCN(C(=O)C2CC2)CC1 [Compound 1, olaparib, reference compound] | – | – | – | – | did not trigger apoptosis | –
CN(C)/[N+]([O-])=N\Oc1cc(O/N=[N+](\[O-])N2CCN(C(=O)c3cc(Cc4n[nH]c(=O)c5ccccc45)ccc3F)CC2)c([N+](=O)[O-])cc1[N+](=O)[O-] [Compound 13] | 1 ± 0.004 | – | detected in some tumors | significant reduction of the tumor growth | – | cytotoxicity in combination with 14 (A549 cells): enhanced toxicity; time to caspase 8 activation ([5]; A549, 1 μM): ≤ 6 h; time to detection of glutathione attached to protein ([5]; A549, nonreducing immunoblot): ≤ 1 h; time to activation of stress kinase p38 ([5]; A549, phosphorylation persisted for 8 h): ≤ 15 min; PARP-1 enzyme inhibition, activated versus prodrug (PARP-1 enzyme): Activated compound is a much better PARP-1 inhibitor than the prodrug
CCOC(=O)N1CCN(/[N+]([O-])=N/Oc2ccc([N+](=O)[O-])cc2[N+](=O)[O-])CC1 [Compound 2, O^2-(2,4-dinitrophenyl) 1-[(4-ethoxycarbonyl)piperazin-1-yl]diazen-1-ium-1,2-diolate, reference compound] | 1 ± 0.001 | – | – | – | – | –
O=C(c1cccc(Cc2n[nH]c(=O)c3ccccc23)c1)N1CCN(/[N+]([O-])=N/Oc2ccc([N+](=O)[O-])cc2[N+](=O)[O-])CC1 [Compound 5a] | – | 3 to 20 | – | – | – | –
CNc1ccc(C(=O)Oc2cc(O/N=[N+](\[O-])N(C)C)c([N+](=O)[O-])cc2[N+](=O)[O-])cc1 [Compound 8, PABA/NO, reference compound] | 1 ± 0.003 | – | – | – | – | –
